{
  "source": "ChEMBL document CHEMBL4354866",
  "about": "“TREK Channel Family Activator with a Well-Defined Structure-Activation Relationship for Pain and Neurogenic Inflammation” (J Med Chem, 2020)",
  "key": {"[1]": {"biological_target": "T1, Potassium channel subfamily K member 2 (Homo sapiens) (UniProt O95069)", "T1 sequence (whole entry)": "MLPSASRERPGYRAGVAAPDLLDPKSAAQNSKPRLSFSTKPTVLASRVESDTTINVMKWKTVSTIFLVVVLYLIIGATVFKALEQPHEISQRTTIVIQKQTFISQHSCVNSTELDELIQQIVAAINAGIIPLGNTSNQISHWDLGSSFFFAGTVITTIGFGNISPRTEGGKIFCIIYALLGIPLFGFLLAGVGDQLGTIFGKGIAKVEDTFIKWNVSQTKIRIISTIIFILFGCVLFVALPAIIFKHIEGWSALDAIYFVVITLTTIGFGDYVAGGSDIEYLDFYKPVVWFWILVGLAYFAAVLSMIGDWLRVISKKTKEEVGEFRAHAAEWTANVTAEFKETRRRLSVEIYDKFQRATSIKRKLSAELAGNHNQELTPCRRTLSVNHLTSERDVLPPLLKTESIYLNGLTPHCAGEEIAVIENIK", "assay": "Activation of recombinant human TREK1 expressed in HEK293T cells assessed as increase in K+ current amplitude at 30 uM by whole cell voltage clamp electrophysiological analysis", "assay_type": "cell-based"}, "Mus musculus [2]": {"tested_on": "Mus musculus", "assay": "Analgesic activity in cerulein-induced mouse model of acute pancreatitis assessed as reduction in myeloperoxidase activity at 10 mg/kg, ip administered at 2 hrs interval for 10 hrs starting from post-first cerulein challenge and measured 12 hrs post-first cerulein challenge", "assay_type": "functional, organism-based", "method_in_brief": "(§1)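 Cerulein pancreatitis: 7 hourly i.p. injections of 50 µg/kg; 10 mg/kg compound i.p. at 2, 4, 6, 8 and 10 h. Mice killed at 12 h and pancreas harvested for MPO activity and H&E histology. Ten random fields per slide scored blind by two observers for edema, inflammatory infiltration and acinar necrosis; n = 6.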"}, "Mus musculus [3]": {"tested_on": "Mus musculus", "assay": "(§2) Analgesic activity in cerulein-induced mouse model of acute pancreatitis assessed as reduction in pancreatic edema at 10 mg/kg, ip administered at 2 hrs interval for 10 hrs starting from post-first cerulein challenge and measured 12 hrs post-first cerulein challenge by H and E staining based histopathological analysis", "assay_type": "functional, organism-based", "method_in_brief": "as §1"}, "Mus musculus [4]": {"tested_on": "Mus musculus", "assay": "as §2, with “inflammatory infiltration” for “edema”", "assay_type": "functional, organism-based", "method_in_brief": "as §1"}, "Mus musculus [5]": {"tested_on": "Mus musculus", "assay": "Analgesic activity in mouse assessed as increase in tail flick latency time at 5 mg/kg, ip at 52 degC by tail immersion test", "assay_type": "functional, organism-based", "method_in_brief": "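Male BALB/c or C57BL/6 mice, 6–8 weeks, acclimated in a holder 15 min/day for 3 days. Distal 3 cm of tail immersed at 5, 20, 40, 46 or 52 °C; flick latency recorded, cut-off 15 s. Compound i.p. in 5% DMSO/5% Tween 80/90% saline (1.25–10 mg/kg at 52 °C; 5 mg/kg across temperatures).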"}, "Mus musculus [6]": {"tested_on": "Mus musculus", "assay": "as §2, with “necrosis” for “edema”", "assay_type": "functional, organism-based", "method_in_brief": "as §1"}, "Mus musculus [7]": {"tested_on": "Mus musculus", "assay": "Analgesic activity in mouse model of spared nerve injury assessed as reduction in cold hyperalgesia at 30 mg/kg, ip measured at 7 days interval for up to 21 days post spared nerve injury by cold plantar test", "assay_type": "functional, organism-based", "method_in_brief": "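Male mice (BALB/c or C57BL/6, 6-8 weeks) after SNI; compound given i.p. in 5% DMSO, 5% Tween 80, 90% saline. Mice acclimated 3 days on a 6 mm glass plate. A syringe packed with powdered dry ice was applied under the centre of the left hindpaw. Paw withdrawal latency was timed by stopwatch with a 30 s cutoff. Groups compared by unpaired t test or Mann-Whitney.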"}, "[8]": {"biological_target": "T1, Potassium channel subfamily K member 2 (Homo sapiens)", "assay": "Activation of recombinant human TREK1 expressed in HEK293T cells assessed as increase in K+ current amplitude at 1 mM by whole cell voltage clamp electrophysiological analysis", "assay_type": "cell-based"}},
  "note": "Activity calls are given as the source filed them.",
  "data": [
    {"smiles": "COC(=O)[C@H]1CC[C@@H](C(=O)Nc2ccc(-c3nc4ccc(C)cc4s3)cc2)C1", "values": [
      {"measurement": "Activity", "setting": "[1]", "value": "inactive"}
    ]},
    {"smiles": "Cc1ccc2nc(-c3ccc(NC(=O)C4CCCC4)cc3)sc2c1", "values": [
      {"measurement": "Activity", "setting": "Mus musculus [2]", "value": "inactive"},
      {"measurement": "Activity", "setting": "Mus musculus [3]", "value": "inactive"},
      {"measurement": "Activity", "setting": "[1]", "value": "inactive"},
      {"measurement": "Activity", "setting": "Mus musculus [4]", "value": "inactive"},
      {"measurement": "Activity", "setting": "Mus musculus [5]", "value": "inactive"},
      {"measurement": "Activity", "setting": "Mus musculus [6]", "value": "inactive"}
    ]},
    {"smiles": "CC(C)C[C@H](CN)CC(=O)O", "values": [
      {"measurement": "Activity", "setting": "Mus musculus [7]", "value": "Active"}
    ]},
    {"smiles": "C[N+](C)(C)CCSS(C)(=O)=O", "values": [
      {"measurement": "Activity", "setting": "[8]", "value": "inactive"}
    ]}
  ]
}
